Type in all cases: functional, cell-based
One assay relates to A549. Description: Cytotoxicity against human A549 cells after 72 hrs by sulforhodamine B assay. The note with it: for EC50: A549, 72 h. Put shortly:
(§1)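 SRB assay following NCI procedure; 72 h continuous exposure. Cells grown at 37 °C, 5% CO2, humidified, in RPMI-1640 with 25 mM HEPES, 2% (w/v) sodium bicarbonate, 10% (v/v) FBS, 100 µg/mL kanamycin. Compounds from DMSO stocks, final DMSO ≤1% (v/v). EC50 (µg/mL, 50% cell-number reduction) interpolated from dose-response; triplicate tests; doxorubicin positive control.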

The next assay deals with MCF7. Nature of the assay: Cytotoxicity against human MCF7 cells after 72 hrs by sulforhodamine B assay. The note with it: for EC50: MCF7, 72 h. Put shortly: as §1
The next assay relates to KB. Nature of the assay: Cytotoxicity against human KB cells after 72 hrs by sulforhodamine B assay. In a few lines: as §1
Assay [1] in a line: Cytotoxicity against human KB-VIN cells after 72 hrs by sulforhodamine B assay. To be noted: KBVIN. In a few lines: as §1

In brackets after ≈: the same amount, converted by molar mass. Activity calls are given as the source filed them. No cut-off for these calls is given here.

`COc1ccc2cc(/C=C/C(=O)O)c3cc(OC)c(OC)cc3c2c1`: the result in the assay with A549, in the assay with MCF7 and in the assay on KB was inactive. Also, the EC50 in assay [1] worked out at 14.7 µg/mL (≈ 43.5 µM).
For the compound `COc1ccc2c(c1)c1cc(OC)c(OC)cc1c1cc[nH]c(=O)c21`, the result in the assay with A549, in the assay with MCF7 and in the assay on KB was inactive. This compound also registered an EC50 in assay [1] of 7.39 µg/mL (≈ 22 µM).
As to `COc1ccc2cc(/C=C/C(=O)N=[N+]=[N-])c3cc(OC)c(OC)cc3c2c1`, in the assay with A549, the result was inactive. Also, the EC50 in the assay with MCF7 turned out to be 8.29 µg/mL (≈ 22.8 µM); in the assay with KB it was 13.5 µg/mL (≈ 37.2 µM); in assay [1], 9.36 µg/mL (≈ 25.8 µM).
On to `COc1ccc2c3c(c4cc(OC)c(OC)cc4c2c1)C(=O)N1CCCC1C3` (stereo not given), for which the EC50 in the assay with A549 came out at 1.15 µg/mL (≈ 3.05 µM); with MCF7, 2.14 µg/mL (≈ 5.67 µM); with KB, 1.39 µg/mL (≈ 3.68 µM); in assay [1] it was 1.16 µg/mL (≈ 3.07 µM).
On the same counts, the results for `COc1ccc2c3c(c4cc(OC)c(OC)cc4c2c1)CC1CCCN1C3` (racemic) [(+/-)-ANTOFINE] are 0.00016 µg/mL (≈ 0.00044 µM), 0.0045 µg/mL (≈ 0.0124 µM), 0.00043 µg/mL (≈ 0.00118 µM) and 0.00083 µg/mL (≈ 0.00228 µM).
On the same counts, the results for `COc1ccc2c3c(c4cc(OC)c(OC)cc4c2c1)CN1CCCC1C3` (racemic) [(+/-)-DEOXYTYLOPHORININE] are 0.011 µg/mL (≈ 0.0303 µM), 0.043 µg/mL (≈ 0.118 µM), 0.023 µg/mL (≈ 0.0633 µM) and 0.016 µg/mL (≈ 0.044 µM).
On the same counts, the results for `COc1ccc2c(c1)c1cc(OC)c(OC)cc1c1cc3[n+](cc21)CCC3.[Br-]` [DEHYDROANTOFINE BROMIDE] are 0.49 µg/mL, 1.29 µg/mL, 5.37 µg/mL and 5.14 µg/mL.
As to `COc1ccc2c(c1)c1cc(OC)c(OC)cc1c1cc3[n+](cc21)CCC3.[Cl-]` [DEHYDROANTOFINE CHLORIDE], the EC50 in the assay on A549 was 0.73 µg/mL; in the assay with MCF7 it was 1.72 µg/mL; in the assay with KB, 0.93 µg/mL; in assay [1] it was 0.33 µg/mL.
`COc1ccc2c(c1)c1cc(OC)c(OC)cc1c1c[n+]3c(cc21)CCC3.[Br-]` [DEOXYPERGULARININE BROMIDE]: the EC50 in the assay on A549 amounted to 0.32 µg/mL; in the assay with MCF7, 1.18 µg/mL; in the assay on KB, 0.29 µg/mL; in assay [1] it was 8.26 µg/mL.
On the same counts, the results for `COc1ccc2c(c1)c1cc(OC)c(OC)cc1c1c[n+]3c(cc21)CCC3.[Cl-]` [DEOXYPERGULARININE CHLORIDE] are 1.06 µg/mL, 1.49 µg/mL, 0.95 µg/mL and 5.66 µg/mL.

The values are drawn from ChEMBL document CHEMBL1150332, “Total synthesis of phenanthroindolizidine alkaloids (+/-)-antofine, (+/-)-deoxypergularinine, and their dehydro congeners and evaluation of their cytotoxic activity” (Bioorg Med Chem, 2008).
